Data taken from ChEMBL document CHEMBL3102735, “Enhancing the pharmacodynamic profile of a class of selective COX-2 inhibiting nitric oxide donors” (Bioorg Med Chem, 2014).
In brackets after ≈: the same amount, converted by molar mass. Activity calls are given as the source filed them. The calls are words filed in the database; no cut-off is given here.

Columns and labels:
J774 = experiment: Selectivity index, ratio of IC50 for COX-1 to IC50 for COX-2 in mouse J774 cells; format: cell-based
Summary of the method: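 J774 macrophages stimulated 24 h with E. coli LPS (10 µg/mL) to induce COX-2, with or without compound (0.01–10 µM); supernatant PGE2 by RIA. Triplicate wells, three experiments, percent inhibition versus control, IC50 by sigmoidal fit; selectivity as COX-1/COX-2 IC50 ratio.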

[1] = target: T1, Prostaglandin G/H synthase 1 (Mus musculus, UniProt P22437); experiment: Inhibition of COX-1 in mouse J774 cells using arachidonic acid as substrate assessed as inhibition of prostaglandin E2 production preincubated for 15 mins followed by substrate addition measured after 30 mins by RIA; format: cell-based
T1 sequence (P22437 whole entry): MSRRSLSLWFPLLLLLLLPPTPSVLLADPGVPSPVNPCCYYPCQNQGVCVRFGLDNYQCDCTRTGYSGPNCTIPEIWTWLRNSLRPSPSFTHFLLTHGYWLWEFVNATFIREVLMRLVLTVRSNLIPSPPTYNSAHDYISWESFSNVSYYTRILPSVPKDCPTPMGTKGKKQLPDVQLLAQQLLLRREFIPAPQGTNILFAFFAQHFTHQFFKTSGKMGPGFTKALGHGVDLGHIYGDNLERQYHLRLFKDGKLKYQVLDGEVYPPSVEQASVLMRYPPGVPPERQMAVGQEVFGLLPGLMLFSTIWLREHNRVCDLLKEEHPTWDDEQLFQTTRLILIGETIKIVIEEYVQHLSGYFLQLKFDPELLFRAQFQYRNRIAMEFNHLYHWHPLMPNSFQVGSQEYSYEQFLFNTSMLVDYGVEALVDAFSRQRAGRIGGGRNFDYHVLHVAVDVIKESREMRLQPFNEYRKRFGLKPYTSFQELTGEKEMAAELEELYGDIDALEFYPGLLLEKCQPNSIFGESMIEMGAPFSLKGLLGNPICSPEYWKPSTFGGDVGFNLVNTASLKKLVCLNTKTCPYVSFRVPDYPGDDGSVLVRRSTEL
Summary of the method: (§1)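 J774 murine macrophages pretreated 15 min with compound (10 µM; lower concentrations 0.01–1 µM where needed), then incubated 30 min at 37 °C with 15 µM arachidonic acid; supernatant PGE2 measured by RIA. Triplicate wells, mean of three experiments of percent inhibition versus control; IC50 by sigmoidal fit.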

[2] = target: T2, Prostaglandin G/H synthase 2 (Mus musculus) (UniProt Q05769); experiment: Inhibition of LPS-induced COX-2 in mouse J774 cells using arachidonic acid as substrate assessed as inhibition of prostaglandin E2 production at 10 uM preincubated for 15 mins followed by substrate addition measured after 30 mins by RIA; format: cell-based
T2 sequence (whole entry): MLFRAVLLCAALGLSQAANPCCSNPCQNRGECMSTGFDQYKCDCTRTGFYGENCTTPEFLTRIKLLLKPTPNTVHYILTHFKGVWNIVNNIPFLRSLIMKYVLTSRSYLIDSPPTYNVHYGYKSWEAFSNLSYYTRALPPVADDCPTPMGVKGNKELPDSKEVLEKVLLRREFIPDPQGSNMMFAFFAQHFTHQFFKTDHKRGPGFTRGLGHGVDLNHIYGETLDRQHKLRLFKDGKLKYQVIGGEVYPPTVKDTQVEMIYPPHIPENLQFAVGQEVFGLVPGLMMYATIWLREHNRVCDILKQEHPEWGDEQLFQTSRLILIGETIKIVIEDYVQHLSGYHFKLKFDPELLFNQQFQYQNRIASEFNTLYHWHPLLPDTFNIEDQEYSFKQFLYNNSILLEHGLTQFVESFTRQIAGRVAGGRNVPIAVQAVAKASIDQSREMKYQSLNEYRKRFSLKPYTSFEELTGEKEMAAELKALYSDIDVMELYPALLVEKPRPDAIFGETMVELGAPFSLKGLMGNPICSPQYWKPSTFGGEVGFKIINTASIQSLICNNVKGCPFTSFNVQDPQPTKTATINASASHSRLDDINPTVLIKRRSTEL

[3] = target: T3, Prostaglandin G/H synthase 1 (Mus musculus) (UniProt P22437); experiment: Inhibition of COX-1 in mouse J774 cells using arachidonic acid as substrate assessed as inhibition of prostaglandin E2 production at 10 uM preincubated for 15 mins followed by substrate addition measured after 30 mins by RIA; format: cell-based; summary of the method: as §1
T3 sequence (whole entry): T1 sequence (P22437 whole entry)

[4] = target: T4, Prostaglandin G/H synthase 2 (Mus musculus, UniProt Q05769); experiment: Inhibition of LPS-induced COX-2 in mouse J774 cells using arachidonic acid as substrate assessed as inhibition of prostaglandin E2 production preincubated for 15 mins followed by substrate addition measured after 30 mins by RIA; format: cell-based
T4 sequence (Q05769 whole entry): T2 sequence (whole entry)

Mus musculus [5] = experiment: Analgesic activity in po dosed Swiss albino mouse assessed as reduction of acetic acid-induced writhing measured every 10 mins after 5 mins of administration; format: functional, organism-based
Summary of the method: (§2)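 Male Swiss albino mice (23–25 g), compound given orally in CMC vehicle; writhing induced by 0.6% acetic acid (10 mL/kg) ip. Stretching movements counted for 10 min, starting 5 min after administration; percent reduction versus CMC-treated animals.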

Mus musculus [6] = experiment: Analgesic activity in Swiss albino mouse assessed as reduction of acetic acid-induced writhing at 40 mg/kg, po measured every 10 mins after 5 mins of administration relative to control; format: functional; set-up: scale not given: the % may be the effect or the level left; summary of the method: as §2
Mus musculus [7] = experiment: Analgesic activity in Swiss albino mouse assessed as reduction of acetic acid-induced writhing at 10 mg/kg, po measured every 10 mins after 5 mins of administration relative to control; format: functional; set-up: scale not given: the % may be the effect or the level left; summary of the method: as §2
Mus musculus [8] = experiment: Analgesic activity in Swiss albino mouse assessed as reduction of acetic acid-induced writhing at 20 mg/kg, po measured every 10 mins after 5 mins of administration relative to control; format: functional; set-up: scale not given: the % may be the effect or the level left; summary of the method: as §2
[9] = Metabolic stability in Sprague-Dawley rat plasma assessed as compound remaining after 120 mins by LC-MS/MS analysis; format: ADME, cell-free; details: read-out: Stability
Summary of the method: (§3)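 Compound (12 µL of 1 mM DMSO solution into 588 µL medium) incubated in PBS pH 7.4, pepsin-free SGF pH 1.5, or EDTA rat plasma. Aliquots taken at 0, 30, 60, 120 min and quenched with ice-cold acetonitrile containing internal standard; parent remaining as percent.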

[10] = Metabolic stability in Sprague-Dawley rat plasma assessed as compound remaining after 60 mins by LC-MS/MS analysis; format: ADME, cell-free; details: read-out: Stability; summary of the method: as §3
[11] = Metabolic stability in Sprague-Dawley rat plasma assessed as compound remaining after 30 mins by LC-MS/MS analysis; format: ADME, cell-free; details: read-out: Stability; summary of the method: as §3
[12] = Stability of the compound in simulated gastric fluid assessed as compound remaining at pH 1.5 after 120 mins by LC-MS/MS analysis; format: physicochemical; details: read-out: Stability
Summary of the method: (§4)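 1 mM DMSO stock added to 0.01 M PBS (pH 7.4) or 0.05 M simulated gastric fluid without pepsin (pH 1.5 with HCl); incubated in hybridisation oven; aliquots at 0, 30, 60, 120 min quenched with ice-cold acetonitrile containing internal standard; parent remaining (%) measured.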

[13] = Stability of the compound in simulated gastric fluid assessed as compound remaining at pH 1.5 after 60 mins by LC-MS/MS analysis; format: physicochemical; details: read-out: Stability; summary of the method: as §4
[14] = Solubility of the compound in simulated gastric fluid at pH 1.5 after 90 mins by HPLC analysis; format: ADME
Summary of the method: (§5)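 DMSO stock (20 mM) diluted 2 µL into 198 µL PBS 0.01 M pH 7.4 or pepsin-free SGF 0.05 M pH 1.5, duplicate wells, shaken 90 min at 300 rpm. Filtrates analysed by HPLC with photodiode-array detection against seven-point standards (1–200 µM).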

[15] = Stability of the compound in phosphate buffer saline assessed as compound remaining at pH 7.4 after 30 mins by LC-MS/MS analysis; format: physicochemical; details: read-out: Stability; summary of the method: as §4
[16] = Stability of the compound in phosphate buffer saline assessed as compound remaining at pH 7.4 after 120 mins by LC-MS/MS analysis; format: physicochemical; details: read-out: Stability; summary of the method: as §3
[17] = Stability of the compound in simulated gastric fluid assessed as compound remaining at pH 1.5 after 30 mins by LC-MS/MS analysis; format: physicochemical; details: read-out: Stability; summary of the method: as §4
[18] = Stability of the compound in phosphate buffer saline assessed as compound remaining at pH 7.4 after 60 mins by LC-MS/MS analysis; format: physicochemical; details: read-out: Stability; summary of the method: as §4
[19] = Solubility of the compound in phosphate buffer saline at pH 7.4 after 90 mins by HPLC analysis; format: physicochemical; summary of the method: as §5
Thoracic aorta [20] = experiment: Ex vivo vasorelaxant activity in Wistar rat endothelium thoracic aortic ring assessed as reduction of KCl-induced contraction at 0.001 uM to 10 uM relative to control; format: functional
Summary of the method: (§6)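 Endothelium-denuded thoracic aortic rings from male Wistar rats (250–350 g) in oxygenated Tyrode-type buffer at 37 °C, isometric tension recording. Rings precontracted with 30 mM KCl, then 3-fold increasing compound concentrations (1 nM–10 µM) added, also with 1 µM ODQ preincubated. Emax as % of KCl tone; pIC50; mean ± SE of 6–10 experiments.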

Thoracic aorta [21] = experiment: Ex vivo vasorelaxant activity in Wistar rat endothelium thoracic aortic ring assessed as reduction of KCl-induced contraction in presence of guanylate cyclase inhibitor ODQ; format: functional; summary of the method: as §6

Structure (SMILES)	Ratio IC50 (J774)	IC50 [1] [nM]	inhibition [2] [%]	inhibition [3] [%]	IC50 [4] [nM]	also measured
Cc1c(CC(=O)NCCO)cc(-c2ccc(S(C)(=O)=O)cc2)n1-c1cccc(F)c1	> 34	> 10000	95	0		
Cc1c(CC(=O)NC(CO)C(=O)O)cc(-c2ccc(S(C)(=O)=O)cc2)n1-c1cccc(F)c1 (racemic)	> 167	> 10000	100	23	68	
Cc1c(CC(=O)NCCCO)cc(-c2ccc(S(C)(=O)=O)cc2)n1-c1cccc(F)c1	> 222	> 10000	100	17	45	
Cc1c(CC(=O)NC(CO)C(=O)O)cc(-c2ccc(S(C)(=O)=O)cc2)n1-c1ccc(F)cc1 (racemic)	> 62.5	> 10000	100	23	160	Activity (Mus musculus [5]): Dose-dependent effect; Activity (Mus musculus [6]): 60%; Activity (Mus musculus [7]): 27%; Activity (Mus musculus [8]): 59%
Cc1c(CC(=O)OCCO[N+](=O)[O-])cc(-c2ccc(S(C)(=O)=O)cc2)n1-c1cccc(F)c1						remaining at 2 h [9]: 0%; remaining at 1 h [10]: 0%; remaining at 0.5 h [11]: 0%; remaining at 2 h [12]: 42.8%; remaining at 1 h [13]: 65.7%; solubility at 1.5 h [14]: < 1 µM; remaining at 0.5 h [15]: 74.1%; remaining at 2 h [16]: 0.15%; remaining at 0.5 h [17]: 80.2%; remaining at 1 h [18]: 53.6%
Cc1c(CC(=O)NC(CCO)C(=O)O)cc(-c2ccc(S(C)(=O)=O)cc2)n1-c1ccc(F)cc1 (racemic)	> 16	> 10000	89	19		
Cc1c(CC(=O)NC(CO[N+](=O)[O-])C(=O)O)cc(-c2ccc(S(C)(=O)=O)cc2)n1-c1ccc(F)cc1 (stereo not given)	> 32	> 10000	100	0	310	solubility at 1.5 h [19]: 90.5 µM (≈ 47 µg/mL); solubility at 1.5 h [14]: 112 µM (≈ 58.2 µg/mL); Activity (Mus musculus [5]): Dose-dependent effect; Emax (Thoracic aorta [20]): 25%; Activity (Thoracic aorta [21]): inactive; Activity (Mus musculus [6]): 50%; Activity (Mus musculus [7]): 0%; Activity (Mus musculus [8]): 29%
